Reference: ChEMBL document CHEMBL1147690, “A cassette-dosing approach for improvement of oral bioavailability of dual TACE/MMP inhibitors” (Bioorg Med Chem Lett, 2006)

Legend:
[1] = Clearance in rat at 1 mg/kg, iv and 3 mg/kg, po; assay type: ADME, organism-based; details: in vivo
Method in brief: (§1)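 Conscious, permanently cannulated rats (n = 4) were dosed with a five-compound cassette or a single compound. Dosing was 1 mg/kg iv into the femoral vein (30% N-methyl-2-pyrrolidone in PEG 200) and 3 mg/kg po by gavage (3% ethanol in corn oil), in the same animals with a 48 h washout. Femoral-artery plasma was sampled for 24 h (iv) or 7 h (po), acetonitrile-precipitated and analysed by HPLC/MS.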

[2] = biological target: T1, Disintegrin and metalloproteinase domain-containing protein 17 (Homo sapiens, UniProt P78536); test: Inhibition of LPS/interferon gamma-stimulated TNFalpha release from HPBMC; assay type: functional
[3] = tested on: Rattus norvegicus; test: Cmax in rat at 3 mg/kg, po normalized to 1 mg/kg; assay type: ADME, organism-based; set-up: dose 3 mg/kg, route oral; details: in vivo; method in brief: as §1
[4] = biological target: Collagenase 3 (Homo sapiens, UniProt P45452); test: Binding affinity to recombinant MMP13
[5] = Volume of distribution in rat at 1 mg/kg, iv and 3 mg/kg, po; assay type: ADME, organism-based; details: in vivo, read-out: Vdss; method in brief: as §1
[6] = Oral bioavailability in rat at 1 mg/kg, iv and 3 mg/kg, po; assay type: ADME, organism-based; details: in vivo; method in brief: as §1
[7] = biological target: T2, Interstitial collagenase (Homo sapiens, UniProt P03956); test: Binding affinity to recombinant MMP1
T2 sequence (P03956 whole entry): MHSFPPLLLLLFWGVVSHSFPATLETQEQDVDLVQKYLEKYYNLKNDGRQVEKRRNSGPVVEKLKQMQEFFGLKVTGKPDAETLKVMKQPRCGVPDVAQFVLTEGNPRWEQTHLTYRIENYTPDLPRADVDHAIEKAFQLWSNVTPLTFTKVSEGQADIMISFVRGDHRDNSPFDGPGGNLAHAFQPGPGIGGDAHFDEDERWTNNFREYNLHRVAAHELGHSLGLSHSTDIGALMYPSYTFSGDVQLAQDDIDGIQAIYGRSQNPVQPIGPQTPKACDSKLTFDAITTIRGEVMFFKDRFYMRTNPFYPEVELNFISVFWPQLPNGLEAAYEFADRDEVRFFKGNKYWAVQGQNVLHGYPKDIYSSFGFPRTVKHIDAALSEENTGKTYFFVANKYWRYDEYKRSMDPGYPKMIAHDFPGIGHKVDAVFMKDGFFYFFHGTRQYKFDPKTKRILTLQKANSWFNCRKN

[8] = biological target: T1, Disintegrin and metalloproteinase domain-containing protein 17; test: Binding affinity to recombinant TACE
[9] = biological target: Stromelysin-1 (Homo sapiens, UniProt P08254); test: Binding affinity to recombinant MMP3
Method in brief: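 Recombinant enzyme activity measured by a fluorimetric assay.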

Stromelysin-1, sequence (P08254 whole entry): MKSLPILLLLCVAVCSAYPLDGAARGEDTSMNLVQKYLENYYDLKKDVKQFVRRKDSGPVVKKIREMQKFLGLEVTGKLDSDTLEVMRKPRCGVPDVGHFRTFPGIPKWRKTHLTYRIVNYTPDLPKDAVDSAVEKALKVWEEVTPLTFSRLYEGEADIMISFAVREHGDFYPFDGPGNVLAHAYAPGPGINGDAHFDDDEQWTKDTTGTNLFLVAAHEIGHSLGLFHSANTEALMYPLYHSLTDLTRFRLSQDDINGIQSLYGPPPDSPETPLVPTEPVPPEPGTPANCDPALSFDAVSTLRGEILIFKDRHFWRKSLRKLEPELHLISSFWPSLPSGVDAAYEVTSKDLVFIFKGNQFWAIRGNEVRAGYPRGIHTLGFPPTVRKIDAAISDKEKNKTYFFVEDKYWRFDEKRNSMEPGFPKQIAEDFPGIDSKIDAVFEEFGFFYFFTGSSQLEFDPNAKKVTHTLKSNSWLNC
T1 sequence (P78536 whole entry, the tested form may be a part): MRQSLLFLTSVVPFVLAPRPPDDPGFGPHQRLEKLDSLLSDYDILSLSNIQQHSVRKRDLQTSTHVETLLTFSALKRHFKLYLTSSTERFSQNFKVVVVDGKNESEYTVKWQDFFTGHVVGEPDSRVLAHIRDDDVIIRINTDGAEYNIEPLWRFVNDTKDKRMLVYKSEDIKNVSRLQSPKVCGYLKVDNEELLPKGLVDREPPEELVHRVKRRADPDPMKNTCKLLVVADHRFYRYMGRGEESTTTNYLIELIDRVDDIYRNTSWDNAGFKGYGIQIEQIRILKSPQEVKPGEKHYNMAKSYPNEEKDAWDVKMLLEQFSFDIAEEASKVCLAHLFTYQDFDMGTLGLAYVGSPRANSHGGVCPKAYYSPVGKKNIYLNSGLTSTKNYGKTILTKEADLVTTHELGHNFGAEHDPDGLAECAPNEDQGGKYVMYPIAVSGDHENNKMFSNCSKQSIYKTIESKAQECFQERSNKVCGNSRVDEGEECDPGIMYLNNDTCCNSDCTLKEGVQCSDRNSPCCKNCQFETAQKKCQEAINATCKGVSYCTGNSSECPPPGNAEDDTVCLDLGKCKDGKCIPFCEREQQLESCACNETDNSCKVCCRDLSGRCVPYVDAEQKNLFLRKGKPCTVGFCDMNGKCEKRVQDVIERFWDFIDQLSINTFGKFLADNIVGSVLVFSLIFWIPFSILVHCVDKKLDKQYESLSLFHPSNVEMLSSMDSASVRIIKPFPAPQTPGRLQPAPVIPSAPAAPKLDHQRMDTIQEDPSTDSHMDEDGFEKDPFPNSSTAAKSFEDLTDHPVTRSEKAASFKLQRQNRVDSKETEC

clearance [1] [mL/min/kg]	Cmax [3] [nM]	Ki [4] [nM]	Vd [5] [L/kg]	bioavailability [6] [%]	Ki [7] [nM]	SMILES	IC50 [2] [nM]	Ki [8] [nM]	Ki [9] [nM]
10	42.7	0.5	0.34	3.2	1	CNC(=O)[C@@H](NC(=O)C(c1ccc(OC)cc1)C(CO)C(=O)NO)C(C)(C)C (single isomer, unassigned)	48		
		7			25	CC[C@H](C(=O)NO)[C@H](C(=O)N1CCCC[C@H]1C(=O)NC)c1ccc(OC)cc1	836	8	11
		55			213	COc1ccc([C@@H](C(=O)N2CCCCC2)[C@H](CO)C(=O)NO)cc1	> 10000	66	300
23.2	38.1	10	1.06	8.4	23	CNC(=O)[C@@H]1CCCCN1C(=O)[C@H](c1ccc(OC)cc1)[C@H](CO)C(=O)NO	> 10000	8	
						CN1C(=O)N(C[C@H](C(=O)NO)[C@@H](CC2CCCC2)C(=O)N2CCCCC2)C(=O)C1(C)C	> 10000	230	

SMILES	clearance [1] [mL/min/kg]	Cmax [3] [nM]	Ki [4] [nM]	Vd [5] [L/kg]	bioavailability [6] [%]	Ki [7] [nM]	IC50 [2] [nM]	Ki [8] [nM]	Ki [9] [nM]
CC[C@H](C(=O)NO)[C@H](C(=O)N1CCCC[C@H]1C(=O)NC)c1ccc(Cl)cc1	28.1	388.6	2	16.7	47.1	0.7	316	5	
CNC(=O)[C@@H](NC(=O)[C@H](c1ccc(OC)cc1)[C@H](CN1C(=O)N(C)C(C)(C)C1=O)C(=O)NO)C(C)(C)C			3			0.7	484	57	12
COc1ccc([C@@H](C(=O)N2CCCCC2)[C@H](CN2C(=O)N(C)C(C)(C)C2=O)C(=O)NO)cc1			19			83	> 10000	321	187
